Measured values from ChEMBL document CHEMBL4513216, “Probing the Open Global Health Chemical Diversity Library for Multistage-Active Starting Points for Next-Generation Antimalarials” (ACS Infect Dis, 2020).

Assay: Toxicity liver stage against HepG2, at 10uM
Assay type: cell-based
Design: test concentration 10 uM, cell line HepG2-A16-CD81EGFP
Conditions: human, HepG2-A16-CD81EGFP cells; read-out: INHIBITION
Procedure, shortened: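 Uninfected HepG2-A16-CD81EGFP cells, 3 × 10^3 per well, 1536-well, plated on prespotted compound at 10 μM final, parasite-free screening media added to match infected plates; puromycin 10 μM positive, DMSO 0.5% negative; run in parallel with 48 h PbLuc assay at 37 °C, 5% CO2; viability by CellTiter-Glo luminescence, normalized to controls.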

O=C(NC1CCCN(c2ccc(OC(F)F)cc2)C1)c1cnccn1 (stereo unspecified)
cytotoxicity at 10 µM: 0%

CNS(=O)(=O)c1csc(C(=O)N(C)Cc2sccc2C)c1
cytotoxicity at 10 µM: 16.4%

O=C(COCc1ccco1)Nc1cc(C(F)(F)F)c[nH]c1=O
cytotoxicity at 10 µM: -2.57%

COCC(=O)N1CCCC(C)(c2nncn2C)C1 (stereo unspecified)
cytotoxicity at 10 µM: 4.08%

CCc1c(C)sc2nc3n(CC(N)=O)nc(SC)n3c(=O)c12
cytotoxicity at 10 µM: -0.817%

COc1cccc(CN2CCCC(Nc3cccc(F)c3)C2)c1O (stereo unspecified)
cytotoxicity at 10 µM: -10.2%

CCc1n[nH]c(C2CN(Cc3nnc(C4CC4)n3C)CCO2)n1 (stereo unspecified)
cytotoxicity at 10 µM: 5.25%

O=C(C1CCCC1)N1CCC(c2ncc3c(n2)CCNC3)C1 (stereo unspecified)
cytotoxicity at 10 µM: -15.3%

Cc1nc(CNC2CCc3nc(C(C)C)nn3C2)oc1C (stereo unspecified)
cytotoxicity at 10 µM: -4.1%

CC1(C(=O)N2CCN(c3cnccn3)CC2)CNCCO1 (stereo unspecified)
cytotoxicity at 10 µM: 6.99%

NC(=O)C1CCN(CCCc2ccc(C(F)(F)F)cc2)CC1
cytotoxicity at 10 µM: -0.85%

CC(C#N)CN(C)C(=O)CCNC(=O)C(C)(C)C (stereo unspecified)
cytotoxicity at 10 µM: 0.843%

CC(C)(C)CC(=O)N1CC[C@@H]2[C@H](CC1)N(S(C)(=O)=O)CCS2(=O)=O
cytotoxicity at 10 µM: -8.68%

COc1ccc(CN2CCn3cc(CNC(=O)C4CCC4)nc3C2)cc1
cytotoxicity at 10 µM: 5.42%

CC(C)n1cc(CN2CCCN(C(=O)C(C)n3cncn3)CC2)cn1 (stereo unspecified)
cytotoxicity at 10 µM: -16.2%

CCCNc1ncc(CN2CCN(C)C(=O)C2C)cn1 (stereo unspecified)
cytotoxicity at 10 µM: 12.9%

COCCNC(=O)C1(c2ccccc2C)CCOCC1
cytotoxicity at 10 µM: -9.04%

CCc1nc(N)nc(N2CCCC3(CN(C)C(=O)O3)C2)c1C (stereo unspecified)
cytotoxicity at 10 µM: -138%

COc1cccc(OC)c1CC(=O)NC(C#N)c1ccsc1 (stereo unspecified)
cytotoxicity at 10 µM: 14.9%

Cc1cccc(C(=O)NCCCN2CCc3ccccc3C2)c1C
cytotoxicity at 10 µM: -4.71%

COc1ccc2c(c1)CC(NCc1cccc(OCC(N)=O)c1)CC2 (stereo unspecified)
cytotoxicity at 10 µM: -40.4%

O=C(O)c1ccccc1-c1ccc(CN2CCOCC2)cn1
cytotoxicity at 10 µM: -1.1%

Cc1oc(C(C)C)cc1C(=O)N1C[C@@H]2CC[C@H]1CN(S(=O)(=O)N(C)C)C2
cytotoxicity at 10 µM: -127%

O=C(NC1CCN(Cc2ccc(F)cc2)CC1)c1ccc2c(c1)CCC2
cytotoxicity at 10 µM: 2.55%

Clc1ccc(-n2cc(CNC3CCc4ncnn4C3)cn2)cc1 (stereo unspecified)
cytotoxicity at 10 µM: 0.77%

CCc1nnc(Nc2cccc(C3CCN(c4cnccn4)CC3)n2)s1
cytotoxicity at 10 µM: -26.5%

Cc1cccc(CN2CCC3(CCCN(C(=O)NC4CC4)C3)C2=O)n1 (stereo unspecified)
cytotoxicity at 10 µM: 12.2%

CCC(=O)Nc1c(C)nn(COc2cccc(F)c2)c1C
cytotoxicity at 10 µM: 7.77%

Cc1nc(C2CCCNC2)cc(N2CCc3nc(N)sc3C2)n1 (stereo unspecified)
cytotoxicity at 10 µM: -47.4%

Cn1cc(CNC2CCc3c(ccc(=O)n3C)C2)cn1 (stereo unspecified)
cytotoxicity at 10 µM: -115%

COCCN1CCc2ncnc(NC(C)C)c2CC1
cytotoxicity at 10 µM: 2.13%

CC(C)c1ncc2c(n1)CN(Cc1ccc3c(c1)OCCO3)CC2
cytotoxicity at 10 µM: -0.996%

Cc1ccc(CN2C[C@@H]3C[C@H](C(=O)NCC4CC4)N(C)[C@@H]3C2)o1
cytotoxicity at 10 µM: -3.63%

Cc1nc(-c2ccco2)ccc1C(=O)N1CCc2nnc(N)cc2C1
cytotoxicity at 10 µM: -7.09%

CCC(CC)NC(=O)CN1CCSCC1
cytotoxicity at 10 µM: -8.98%

O=C(Nc1cccc(Cl)c1)c1nn(C2CCS(=O)(=O)C2)c2c1CCCC2 (stereo unspecified)
cytotoxicity at 10 µM: -12.9%

Cc1ccc(C(=O)N(C)CCCc2cnn(C)c2)cc1N1CCNC1=O
cytotoxicity at 10 µM: -4.39%

COC(=O)CC1C(=O)NCCN1c1nc2c(s1)c(C)nn2C (stereo unspecified)
cytotoxicity at 10 µM: -7.36%

CC(C)C(=O)N1CCCC2(CCCN2CC2CCCC2)C1 (stereo unspecified)
cytotoxicity at 10 µM: 5.25%

COc1ncccc1CNC(=O)N1CCC(CN2CCOCC2)CC1
cytotoxicity at 10 µM: -39.2%

O=C(NCC(O)c1ccc(F)cc1F)c1ccccc1F (stereo unspecified)
cytotoxicity at 10 µM: 13.9%

Cn1cnnc1S(=O)(=O)C1CCN(S(=O)(=O)C2CC2)CC1
cytotoxicity at 10 µM: -9.99%

COc1ccc(C(=O)CNC(=O)c2nc(Cl)sc2C(C)C)cc1
cytotoxicity at 10 µM: -3.15%

Cn1ccnc1CN1CCC(F)(F)C2(CCN(c3cccnc3)C2)C1 (stereo unspecified)
cytotoxicity at 10 µM: -98.8%

CCc1ccc(C(=O)N2CCCC(c3noc(CC)n3)C2)o1 (stereo unspecified)
cytotoxicity at 10 µM: -3.97%

CCN1CC2(CC1=O)CN(Cc1ccsc1)CCN(C(=O)C(C)C)C2 (stereo unspecified)
cytotoxicity at 10 µM: 5.08%
